Hits are enriched below; roughly 3.7% of the tested compounds scored in any of these assays.
KCNQ1 inh: inhibitors of human KCNQ1 potassium channel | P51787 | CHO-K1 KCNQ1, FluxOR thallium flux fluorescence; active compounds read high | B-score at 10 µM | 310,000 compounds, 1.3% hits;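 active means compounds whose thallium flux B-score, printed positive for inhibition, exceeds three library SD while starting fluorescence stays within three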;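 further: channel opened by potassium depolarization with thallium stimulus after 20 min compound exposure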
hERG protect: compounds protecting human hERG from proarrhythmic drug block; CHO-hERG, FluxOR thallium flux, dofetilide IC70 present; 310,000 compounds, 0.51% hits; AID 1511; activation (rescue from dofetilide block), less the hit threshold, % at 10 µM;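 active means activation above the mean of controls blocked by dofetilide plus 5 SD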;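 further: thallium influx through hERG after potassium depolarization seen as dye fluorescence rise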
KCNQ1 pot: potentiators or activators of human KCNQ1 potassium channel; P51787; 310,000 compounds, 0.35% hits; B-score at 10 µM; CHO-K1 KCNQ1, thallium flux FluxOR fluorescence; active compounds read high; AID 2648;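 active means fluorescence ratio B-score, a plate-corrected score, at least three library SD, with initial intensity B-score within 5 SD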
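System: Stable KCNQ1 CHO-K1 line | Incubation: 90 min dye loading and 20 min compound exposure, both at room temperature | Measure: Ratio B score | Medium: Assay buffer for compound exposure, DMSO matched across wells | Compound dosing: Single-concentration screen | Probe or stimulus: K+/Tl+ depolarizing stimulus | Measured by: Kinetic FluxOR fluorescence, 10 s baseline plus 110 s post-stimulus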
KCNK9 inh: human KCNK9 channel inhibition; Q9NPC2; HEK293 KCNK9, FluxOR thallium flux fluorescence; active compounds read low; B-score at 10 µM; 310,000 compounds, 1.2% hits; AID 488922;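 active means ratio B-score over 3 SD below the library mean, with starting fluorescence within 5 SD of its mean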;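 further: negative B-score means less thallium flux so channel inhibition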
Target sequence (Q9NPC2 whole entry, looked up): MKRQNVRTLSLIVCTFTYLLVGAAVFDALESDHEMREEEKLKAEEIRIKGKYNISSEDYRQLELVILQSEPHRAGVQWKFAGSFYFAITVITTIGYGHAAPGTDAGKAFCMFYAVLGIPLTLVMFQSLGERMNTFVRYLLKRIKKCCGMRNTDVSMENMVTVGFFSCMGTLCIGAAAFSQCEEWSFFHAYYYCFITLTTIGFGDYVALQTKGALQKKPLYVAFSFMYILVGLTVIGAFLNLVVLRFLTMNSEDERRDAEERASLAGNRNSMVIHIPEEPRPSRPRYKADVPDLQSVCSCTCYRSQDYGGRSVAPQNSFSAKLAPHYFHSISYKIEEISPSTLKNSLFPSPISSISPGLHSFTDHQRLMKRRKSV
KCNK3 inh: human KCNK3 channel inhibition, primary screen | O14649 | CHO-KCNK3 thallium flux, FluxOR fluorescence; active compounds read low | B-score at 10 µM | 340,000 compounds, 0.84% hits | AID 602410;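 active means B-score under library mean minus 4 SD, starting fluorescence ratio at most library mean plus 5 SD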;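 further: more negative B-score means stronger inhibition of thallium flux through KCNK3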
Target sequence (O14649 whole entry, looked up): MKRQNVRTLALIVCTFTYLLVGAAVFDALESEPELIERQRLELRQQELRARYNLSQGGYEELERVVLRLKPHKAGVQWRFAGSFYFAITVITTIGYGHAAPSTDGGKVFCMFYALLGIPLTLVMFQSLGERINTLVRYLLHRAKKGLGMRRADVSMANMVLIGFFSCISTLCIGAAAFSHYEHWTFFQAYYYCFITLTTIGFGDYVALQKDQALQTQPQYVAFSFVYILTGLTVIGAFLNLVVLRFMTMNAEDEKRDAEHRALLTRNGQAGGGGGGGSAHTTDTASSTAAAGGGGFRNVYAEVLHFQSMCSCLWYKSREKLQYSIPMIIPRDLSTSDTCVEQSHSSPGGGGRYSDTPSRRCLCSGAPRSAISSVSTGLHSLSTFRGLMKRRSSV
Kir21 block: inhibitors of mouse Kir2.1 inward-rectifier potassium channel | B-score at 10 µM | P35561 | HEK293-Kir2.1, FluxOR thallium flux fluorescence; active compounds read low | 310,000 compounds, 0.85% hits;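 active means fluorescence ratio B-score at or below minus 3 SD of library scores, with starting-brightness B-score within 2 SD, cut at about -4.2 in these data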;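 further: channel flux triggered by added potassium and thallium sulfate stimulus; B-score of peak minus minimum fluorescence over baseline after thallium stimulus; more negative B-score means stronger Kir2.1 block with less thallium influx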
KCNK9 inh conf: confirmation of human KCNK9 potassium channel inhibitors; shares compounds with KCNK9 inh; HEK293 KCNK9 cells, FluxOR thallium flux fluorescence; inhibition, % at 10 µM; 4,900 compounds, 43% hits; AID 492992;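 active means thallium signal inhibited by more than 5 SD of the compound-free buffer control wells, on both duplicate plates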;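 further: 0% = assay buffer control wells without compound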
Kir2-1 spec: tests whether KCNK9 modulators also affect mouse Kir2.1 | shares compounds with KCNK9 inh | Kir2.1 cells, FluxOR thallium flux fluorescence | inhibition, % at 10 µM | 4,900 compounds, 4% hits;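 active means thallium signal drop more than 5 SD beyond the mean of the no-compound control wells, seen in both duplicate plates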;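 further: signal is fluorescence rise after thallium addition divided by baseline fluorescence; plate controls were assay buffer only for no effect and full block by chlorpromazine control for full effect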
KCNK9 uninduced: second check of KCNK9 modulator effects in non-induced HEK293 cells | shares compounds with KCNK9 inh | FluxOR thallium flux | inhibition, % at 10 µM | 4,900 compounds, 40% hits | AID 492997;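 active means thallium signal drop beyond 5 SD of the untreated control mean, on both duplicate plates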;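 further: plate controls were buffer only IC0 wells for no effect and SID17386958 at its maximal inhibitory level for full effect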
KCNK3 inh conf: human KCNK3 channel inhibition, confirmation assay; AID 651638; ratio percent of control, % at 10 µM; 2,400 compounds, 99% hits; shares compounds with KCNK3 inh; CHO-KCNK3 thallium flux, FluxOR fluorescence; 0% buffer, 100% carvedilol maximal block;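 active means ratio percent of control, averaged over triplicates, above buffer control mean plus 5 SD, cut at about 64% in these data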;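 further: ratio is the fluorescence rise from min to max over baseline after thallium stimulus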
KCNK3 uninduced: counter-screen for KCNK3 inhibitors: effect in non-induced cells. 2,400 compounds, 40% hits. thallium flux ratio (lower = more inhibition) at 10 µM. shares compounds with KCNK3 inh. non-induced KCNK3 parental cells, FluxOR thallium flux; active compounds read low;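 active means thallium flux ratio, averaged over three wells, more than 5 SD below the buffer control mean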;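 further: host cells are CHO cells without KCNK3 induction; ratio is peak minus trough fluorescence over baseline then normalized to buffer controls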
Starred values were filed as active, the others as inactive; i = inactive; . = no result shown.

SMILES | KCNQ1 inh | hERG protect | KCNQ1 pot | KCNK9 inh | KCNK3 inh | Kir21 block | KCNK9 inh conf | Kir2-1 spec | KCNK9 uninduced | others
Cc1ccc(COc2ccccc2-c2cc(C(=O)N/N=C/c3cccnc3)[nH]n2)cc1 | i | -15 | i | -19* | -12* | -1.7 | 64%* | i | 26%* | KCNK3 inh conf=118*;KCNK3 uninduced=i
Cc1onc(-c2ccc(Cl)cc2)c1-c1ccnc(SCC(=O)Nc2cc(Cl)cc(Cl)c2)n1 | 9* | -6 | i | -16* | -13* | -0.48 | i | i | 44%* | KCNK3 inh conf=101*;KCNK3 uninduced=0.15*
COc1cc(NC(=O)c2ccc(C(=O)c3ccccc3)cc2)cc(OC)c1OC | i | -5 | i | i | i | 0.94 | . | . | .
COc1ccc(COc2ccc3ccc(=O)oc3c2)cc1 | i | -6 | i | -12* | -10* | -0.08 | 46%* | i | 32%* | KCNK3 inh conf=115*;KCNK3 uninduced=i
CCOc1ccccc1NC(=O)CN(C)S(=O)(=O)c1ccc(OC)c(C)c1 | i | -1 | i | -15* | i | -1.3 | 50%* | i | i | KCNK3 inh conf=95*;KCNK3 uninduced=i
CCC/C(O)=C1\C(=O)CC(C)(C)CC1=NCc1ccccc1 | i | -11 | i | i | i | -0.93 | . | . | .
COC(=O)C1=C(C)N(Cc2ccccc2)C(=O)/C1=C\c1ccco1 | i | -6 | i | i | i | -0.29 | . | . | .
Cc1ccccc1NC(=O)CN1C(=O)c2ccccc2C1=O | i | -6 | i | i | i | -1.1 | . | . | .
C=C/C(C)=C/CC1C(=C)CCC2C(C)(C(=O)O)CCCC12C (stereo not drawn) | i | -9 | i | i | i | 2.4 | . | . | .
Cc1ccc(S(=O)(=O)c2nc(NCc3ccc4c(c3)OCO4)sc2Cl)cc1 | i | -8 | i | -11* | i | -0.68 | 42%* | 32%* | 42%* | KCNK3 inh conf=130*;KCNK3 uninduced=0.16*
Cc1cccc(C(=O)N/N=C/c2coc3ccccc3c2=O)c1 | i | -13 | i | i | i | -0.27 | . | . | .
Cc1cc(C=O)c(C)n1-c1ccc(NC2CCCC2)c([N+](=O)[O-])c1 | 6* | -9 | i | -17* | -9.1* | 0.74 | 60%* | i | 37%* | KCNK3 inh conf=122*;KCNK3 uninduced=i
COc1ccc(NC(=O)c2ccc3ccccc3n2)cc1S(=O)(=O)Nc1ccccc1Cl | i | -11 | i | i | i | 0.45 | . | . | .
CSc1cccc(NC(=S)Nc2ccc(F)cc2)c1 | i | -8 | i | i | i | -2.3 | . | . | .
COC(=O)C1=C(C)N=C2SC(C)C(=O)N2C1c1cccc(F)c1 (stereo not drawn) | i | -7 | i | -13* | -12* | -1.9 | 74%* | i | 50%* | KCNK3 inh conf=102*;KCNK3 uninduced=i
S=C(Nc1ccccc1)N1CCOCCOCCN(C(=S)Nc2ccccc2)CCOCCOCC1 | i | -5 | i | -11* | -9.1* | 0.67 | 28%* | i | i | KCNK3 inh conf=96*;KCNK3 uninduced=0.13*
O=S(=O)(c1ccc(Cl)s1)N1CCN(CCc2ccccc2)CC1 | i | -7 | i | i | i | 0.66 | i | i | i
Cc1cccc(OCC(=O)NC(C)C(=O)N/N=C/c2c(OCc3ccccc3)ccc3ccccc23)c1 (stereo not drawn) | i | -11 | i | -16* | -9.4* | -0.21 | 66%* | i | 48%* | KCNK3 inh conf=105*;KCNK3 uninduced=i
COc1ccc([C@@H]2CC=C(C(=O)O)[C@H](c3cccc(Cl)c3)N2S(=O)(=O)c2ccccc2C)cc1 | . | . | . | . | i | . | . | . | .
COc1ccc(OCCC(=O)Nc2ccccc2)cc1 | i | -3 | i | i | i | 0.8 | . | . | .
CCOC(=O)C1CCN(Cc2cc(C(C)(C)C)c(O)c(C(C)(C)C)c2)CC1 | i | -11 | i | i | i | -1.1 | i | i | i
COc1ccc(NC(=O)CC23CC4CC(CC(Br)(C4)C2)C3)c(OC)c1 | i | 1 | i | i | i | 0.41 | . | . | .
Cc1ccc(C(=O)Cc2ccccc2)c(O)c1 | . | . | . | . | i | . | . | . | .
CC1CCN(C(=O)COC(=O)c2ccc(F)c(S(=O)(=O)N3CCOCC3)c2)CC1 | i | -5 | i | i | i | -0.59 | i | i | i
CCN(CC)Cc1c(C(=O)N/N=C(\C)c2ccncc2)nnn1-c1nonc1N | i | -3 | i | i | i | 1.6 | . | . | .
SMILES | KCNQ1 inh | hERG protect | KCNQ1 pot | KCNK9 inh | KCNK3 inh | Kir21 block | KCNK9 inh conf | Kir2-1 spec | KCNK9 uninduced | others
Cc1ccc(C(=O)N2CCN(C)CC2)cc1[N+](=O)[O-] | i | -17 | i | i | i | 0.68 | . | . | .
CCn1c(SCC(=O)Nc2ccc(OC)c(S(=O)(=O)N3CCCCC3)c2)nnc1C1CC1 | . | . | . | . | i | . | . | . | .
CCOC(=O)Cc1c(C)nc(SC)[nH]c1=O | i | -5 | i | i | i | -0.4 | . | . | .
CCOc1ccc(/C=C2\SC(=S)NC2=O)cc1OC | i | -12 | i | i | i | 1.2 | . | . | .
CCCCc1ccc(-n2nnnc2SCC(=O)Nc2cc(OC)c([N+](=O)[O-])cc2C)cc1 | i | -9 | i | i | i | -0.76 | i | i | i
Cc1cccc(NCc2ccc(O)c3ncccc23)c1C | i | -10 | i | i | i | 0.55 | . | . | .
CCn1nc(C(=O)OC(C(=O)c2c[nH]c3ccccc23)c2ccccc2)c2ccccc2c1=O (stereo not drawn) | 8* | -20 | i | -11* | -9* | -0.02 | 32%* | i | i | KCNK3 inh conf=89*;KCNK3 uninduced=i
O=C(CN1CCc2cc3c(cc2C1)OCCCO3)Nc1cccc(Br)c1 | i | -11 | i | i | i | 2.2 | i | i | i
COc1cc(NC(=O)CN2C(=O)COc3ccc(S(=O)(=O)N4CCCC4)cc32)cc(OC)c1 | i | -6 | i | -11* | -11* | -0.02 | 52%* | i | 30%* | KCNK3 inh conf=105*;KCNK3 uninduced=i
COc1ccccc1C(=O)Nc1ccc(C(=O)c2ccccc2)cc1 | i | -9 | i | -12* | -13* | 1.9 | 61%* | i | i | KCNK3 inh conf=127*;KCNK3 uninduced=0.13*
Clc1ccccc1OCCN1CCC(Cc2ccccc2)CC1 | i | -12 | i | i | i | -4.3 | i | i | i
